In article PMC3152616 (Peptides, 2011):
Read-outs that look alike come from different tables or passages of the source. Marks after values point to notes of the source that are not given here. Numbered stars: 1 amine (or outer) side, 2 acyl side, 3 side chain; on linkers, the order of the positions; unused ones are H or OH. Square brackets hold non-standard residues; d marks the D form. Peptide text beside a SMILES is read from it. * marks the point of attachment. dProψ(CH2NH)PheNH2 = NC(=O)[C@H](Cc1ccccc1)NC[C@H]1CCCN1*; X1 = O=C(C[C@@H](N[*:1])c1ccc(Cl)cc1)[*:2]; Hydrocinnamoyl = O=C(CCc1ccccc1)*; NHPhenethyl = c1ccc(CCN*)cc1; Nle = CCCC[C@H](N)C(=O)O; PhAc = O=C(Cc1ccccc1)*

Key:
NCI-H1299-BRS-3 cells = test: Clonogenic assay; assay type: cell-based, human; details: for Effect on NCI-H1299-BRS-3 cellular proliferation: unpublished; for Colony number: addition 10 nM, mean ± S.D., no addition 40 ± 6
BB1R = details: read-out: IC50, binding to BB1R; transfected Balb 3T3 cells; cited from earlier work
BRS-3 [1] = molecular target: T1, BRS-3 (Homo sapiens, UniProt P32247); details: cited from earlier work
T1 sequence (P32247 1-399): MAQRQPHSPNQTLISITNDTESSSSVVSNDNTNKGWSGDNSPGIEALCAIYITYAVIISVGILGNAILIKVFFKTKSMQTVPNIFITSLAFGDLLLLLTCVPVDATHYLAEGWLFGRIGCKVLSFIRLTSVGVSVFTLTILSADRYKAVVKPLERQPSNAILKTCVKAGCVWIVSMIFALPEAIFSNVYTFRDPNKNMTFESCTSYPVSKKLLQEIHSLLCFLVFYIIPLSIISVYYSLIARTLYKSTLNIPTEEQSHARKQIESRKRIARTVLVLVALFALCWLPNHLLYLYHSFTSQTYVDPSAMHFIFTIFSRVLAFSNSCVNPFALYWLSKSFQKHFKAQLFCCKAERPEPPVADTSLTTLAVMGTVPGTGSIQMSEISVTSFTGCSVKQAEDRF

BB2R = details: cited from earlier work
[2] = test system: ERK tyrosine phosphorylation; test: ERK tyrosine phosphorylation; assay type: cell-based, human; details: concentration not given
BRS-3 [3] = molecular target: T1, BRS-3; test: Inhibition of specific 125I-BA1 binding to NCI-H1299-BRS-3 cells
[4] = test system: EGFR tyrosine phosphorylation; test: EGFR tyrosine phosphorylation; assay type: cell-based, human
Balb/3T3-BRS-3 cells = test: MTT proliferation assay; assay type: cell-based
Balb/3T3 cells = test: MTT proliferation assay, control cells; assay type: cell-based; details: 30 μg/ml, 16 hours, mean ± S.E.
Procedure, shortened: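 Parental Balb/3T3 cells lacking BRS-3 were maintained in DMEM with 10% FBS. They were seeded at 10⁴/well in serum-free SIT medium (RPMI-1640 with selenite, insulin and transferrin) and exposed for 16 h to test compound at 10 nM or 30 μg/ml. MTT was then added for 3 h, formazan was dissolved in DMSO, and OD was read at 570 nm. Growth is given as % of control, mean ± S.E.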

[5] = read-out: IC50, binding to BRS-3, transfected Balb 3T3 cells
[6] = read-out: IC50, binding to BB2R, transfected Balb 3T3 cells
[7] = concentration not given, data not shown / unpublished

C[C@@](Cc1c[nH]c2ccccc12)(NC(=O)Nc1ccc([N+](=O)[O-])cc1)C(=O)NCC1(c2ccccn2)CCCCC1 [PD168368]
Effect on NCI-H1299-BRS-3 cellular proliferation (NCI-H1299-BRS-3 cells): little effect
IC50 (BB1R): 0.5 nM
IC50 (BRS-3 [1]; [5]): > 10000 nM
IC50 (BB2R; [6]): 213 nM
Inhibition of BA1-induced ERK tyrosine phosphorylation [2]: not inhibited
IC50 (BRS-3 [3]; read-out: IC50, inhibition of specific 125I-BA1 binding, NCI-H1299-BRS-3 cells, 37°C, mean ± S.E. of 4 determinations): > 2000 nM

CC(C)(C)n1nc(-c2ccc(Cl)cc2)c2c(N)ncnc21 [PP2]
Inhibition of the increase in EGFR tyrosine phosphorylation caused by BA1 ([4]; 10 μM, 100 nM BA1): inhibited

C[C@H](NC(=O)Cc1ccccc1)C(=O)N[C@H](Cc1c[nH]c2ccccc12)C(=O)NCCc1ccccc1 [16a] (PhAc-Ala-[dW]-NHPhenethyl)
IC50 (BRS-3 [1]; read-out: IC50, binding to human BRS-3): 3160 nM

COc1cccc(-c2cc(=O)c3ccccc3o2)c1N [PD98059]
Inhibition of the increase in EGFR tyrosine phosphorylation caused by BA1 [4, 7]: no effect
Effect on growth (Balb/3T3-BRS-3 cells; 10 μM, all cells tested, preliminary unpublished data): little effect
Inhibition of BA1-induced ERK tyrosine phosphorylation [2]: reversed

CNC(=O)[C@H](Cc1c[nH]c2ccccc12)NC(=O)[C@@H](CC(=O)NO)CC(C)C [GM6001]
Inhibition of the increase in EGFR tyrosine phosphorylation caused by BA1 ([4]; 10 μM, 100 nM BA1): inhibited

CSCC[C@H](NC(=O)[C@H](Cc1ccccc1)NC(=O)[C@H](Cc1c[nH]cn1)NC(=O)CNC(=O)[C@@H](NC(=O)[C@H](C)NC(=O)[C@H](Cc1c[nH]c2ccccc12)NC(=O)[C@H](CC(C)C)NC(=O)[C@H](CC(N)=O)NC(=O)CN)[C@@H](C)O)C(N)=O [NMB, neuromedin B]
Colony number (NCI-H1299-BRS-3 cells): 46 ± 5^a
IC50 (BRS-3 [3]): > 2000 nM

c1ccc2c(c1)[I+]c1ccccc1-2 [DPI, diphenylene iodonium]
Inhibition of the increase in EGFR tyrosine phosphorylation caused by BA1 ([4]; 15 μM, 100 nM BA1): inhibited

CC(=O)N[C@@H](CS)C(=O)O [N-acetylcysteine]
Inhibition of the increase in EGFR tyrosine phosphorylation caused by BA1 ([4]; 5 mM, 100 nM BA1): reversed

COc1cc2ncnc(Nc3ccc(F)c(Cl)c3)c2cc1OCCCN1CCOCC1 [Gefitinib, gefitinib]
Effect on colony number (NCI-H1299-BRS-3 cells; gefitinib dose-response, exogenous BA1 not added, Fig. 1B): reduced colony number in a dose-dependent manner
% Growth Balb/3T3 (Balb/3T3 cells): 31 ± 4 %
% Growth Balb/3T3-BRS-3 (Balb/3T3-BRS-3 cells; 30 μg/ml, 16 hours, MTT, mean ± S.E.): 41 ± 6 %
IC50 (BRS-3 [3]): > 2000 nM

CCCC[C@H](NC(=O)[C@H](Cc1ccccc1)NC(=O)[C@H](Cc1c[nH]cn1)NC(=O)C[C@@H](NC(=O)[C@@H](NC(=O)[C@H](C)NC(=O)[C@H](Cc1c[nH]c2ccccc12)NC(=O)[C@H](CCC(N)=O)NC(=O)[C@H](N)Cc1ccc(O)cc1)C(C)C)c1ccc(Cl)cc1)C(N)=O [BA3, (DTyr^6, R-Apa^11,4-Cl,Phe^13, Nle^14)bombesin^6-14] (H-[dY]QWAV[X1]HF[Nle]-NH2; N-terminus and C-terminus assumed)
EGFR tyrosine phosphorylation (transactivation) ([4]; 100 nM, NCI-H1299-BRS-3 cells): increased
Selectivity for hBRS-3 over hNMBR or hGRPR (BRS-3 [1]): over 60 fold

COc1cc2ncnc(Nc3cccc(Cl)c3)c2cc1OC [AG1478]
Inhibition of the increase in EGFR tyrosine phosphorylation caused by BA1 [4, 7]: blocked
Inhibition of BA1-induced ERK tyrosine phosphorylation [2]: blocked

CSCC[C@H](NC(=O)[C@H](CC(C)C)NC(=O)[C@H](Cc1c[nH]cn1)NC(=O)CNC(=O)[C@@H](NC(=O)[C@H](C)NC(=O)[C@H](Cc1c[nH]c2ccccc12)NC(=O)[C@H](Cc1c[nH]cn1)NC(=O)[C@H](CC(N)=O)NC(=O)CNC(=O)[C@H](CCCNC(=N)N)NC(=O)[C@@H]1CCCN1C(=O)[C@H](Cc1ccc(O)cc1)NC(=O)[C@H](CCSC)NC(=O)[C@H](CCCCN)NC(=O)[C@@H](NC(=O)[C@H](CC(C)C)NC(=O)[C@@H](NC(=O)[C@@H](NC(=O)CNC(=O)CNC(=O)CNC(=O)[C@H](C)NC(=O)[C@@H]1CCCN1C(=O)[C@H](CC(C)C)NC(=O)[C@@H]1CCCN1C(=O)[C@@H](N)C(C)C)[C@@H](C)O)C(C)C)[C@@H](C)O)C(C)C)C(N)=O [GRP, gastrin releasing peptide]
Colony number (NCI-H1299-BRS-3 cells): 41 ± 5^aa

O=S(=O)(O)c1cc(O)c(O)c(S(=O)(=O)O)c1 [Tiron]
Inhibition of the increase in EGFR tyrosine phosphorylation caused by BA1 ([4]; 5 mM, 100 nM BA1): reversed

Ac-Phe-Trp-Ala-His(γBzl)-Nip-Gly-Arg-NH2
IC50 (BB2R; read-out: IC50, BB2R, ref 2, 28): > 10000 nM
IC50 (BB2R; read-out: IC50, BB2R, ref 26, 27): 2800 nM

CC(C)[C@H](NC(=O)[C@H](C)NC(=O)[C@H](Cc1c[nH]c2ccccc12)NC(=O)[C@H](Cc1c[nH]cn1)NC(=O)CCc1ccccc1)C(=O)N[C@H](C)C(=O)N[C@@H](Cc1c[nH]cn1)C(=O)N1CCC[C@@H]1CN[C@@H](Cc1ccccc1)C(N)=O [BW2258U89] (Hydrocinnamoyl-HWAV[dA]H-{dProψ(CH2NH)PheNH2}; N-terminus and C-terminus assumed)
Effect on NCI-H1299-BRS-3 cellular proliferation (NCI-H1299-BRS-3 cells): little effect
IC50 (BB1R): 4900 nM
IC50 (BRS-3 [1]; [5]): 6820 nM
IC50 (BB2R; [6]): 0.2 nM
Inhibition of BA1-induced ERK tyrosine phosphorylation [2]: not inhibited
